For 18 compounds, inhibition results are on record in ChEMBL document CHEMBL1135621, “Development of novel EDG3 antagonists using a 3D database search and their structure-activity relationships” (J Med Chem, 2002).

Sphingosine 1-phosphate receptor 3 (Homo sapiens), sequence (Q99500 whole entry): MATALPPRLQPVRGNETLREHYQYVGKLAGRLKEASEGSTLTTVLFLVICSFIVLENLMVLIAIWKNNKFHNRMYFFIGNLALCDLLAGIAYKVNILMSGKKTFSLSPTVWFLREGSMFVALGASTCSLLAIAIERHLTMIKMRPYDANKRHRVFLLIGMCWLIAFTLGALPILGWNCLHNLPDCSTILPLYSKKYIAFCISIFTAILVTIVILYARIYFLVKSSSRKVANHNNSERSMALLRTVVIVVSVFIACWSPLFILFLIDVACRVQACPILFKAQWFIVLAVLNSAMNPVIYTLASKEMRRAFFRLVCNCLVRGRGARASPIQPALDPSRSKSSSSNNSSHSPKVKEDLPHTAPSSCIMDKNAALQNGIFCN

The experiment addresses Sphingosine 1-phosphate receptor 3 (Homo sapiens) (UniProt Q99500). The experiment can be described thus: Inhibitory effect towards Sphingosine 1-phosphate receptor Edg-3 (EDG3). Details: concentration or dose not given beside the values. As to conditions: concentration not given here. In a few lines:
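Hela cells transfected with human EDG3 cDNA, seeded in DMEM/10% FBS for 24 h at 37 °C, then in MEM for 24 h. Cells are loaded with 5 µM Calcium Green-1 AM in D-PBS(+) for 60 min, given 10 µM test compound for 5 min, then challenged with 1 µM S1P. Fluorescence (ex 485/em 535 nm) is read every 3 s for 30 s. Inhibition (%) is the RFU difference versus the 0.1% DMSO control, averaged over triplicate wells, run on three separate days.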
Turning to `CCCCCCCCCc1ccc(C2N[C@H](C(=O)O)CS2)cc1` (stereo partly drawn), the inhibition (commonly the percentage by which the read-out fell short of the control) is 21.9%.

For the compound `CCCCCCCCCCCCCC1NC(C(=O)O)CCS1` (stereo not drawn), the inhibition came out at 5.9%.

The compound `CCCCCCCCCCCCCC1NC(C(=O)O)CS1` (stereo not drawn) yielded an inhibition of 6.6%.

The compound `CCCCCCCCCCCCC1NC(C(=O)O)CCS1` (stereo not drawn) yielded an inhibition of 0.3%.

As for `CCCCCCCc1ccc(C2N[C@H](C(=O)O)CS2)cc1` (stereo partly drawn), the inhibition is 42.9%.

The compound `CCCCCCCCCCCCC1NC(C(=O)O)CS1` (stereo not drawn) came in with an inhibition of 15.9%.

The compound `CCCCCCCCCC1NC(C(=O)O)CS1` (stereo not drawn) yielded an inhibition of 14.8%.

In the case of `CCCCCc1cccc(C2N[C@H](C(=O)O)CS2)c1` (stereo partly drawn), the inhibition was 9.9%.

Compound `CCCCCCCCCCC[C@H]1N[C@H](C(=O)O)CS1` had an inhibition of 37.6%.

Consider `CCCCCCCCCCCC1NC(C(=O)O)CCS1` (stereo not drawn), for which the inhibition worked out at 9.4%.

`CCCCCCCCCCC1NC(C(=O)O)CCS1` (stereo not drawn) returned an inhibition of 9.3%.

Regarding `CCCCCCCCCc1cccc(C2N[C@H](C(=O)O)CS2)c1` (stereo partly drawn), the inhibition was 37.2%.

The compound `CCCCCCCCCC1NC(C(=O)O)CCS1` (stereo not drawn) had an inhibition of 6.9%.

Regarding `CCCCCCC1NC(C(=O)O)CS1` (stereo not drawn), the inhibition came to 0%.

`CCCCCc1ccc(C2N[C@H](C(=O)O)CS2)cc1` (stereo partly drawn): the inhibition amounted to 13%.

Consider `CCCCCCCCCC[C@H]1N[C@H](C(=O)O)CS1`, for which the inhibition was 34.5%.

Take `CCCCCCCc1cccc(C2N[C@H](C(=O)O)CS2)c1` (stereo partly drawn): the inhibition stood at 43.4%.

`CCCCCCCCCCC1NC(C(=O)O)CS1` (stereo not drawn) registered an inhibition of 26.4%.
